Experimental data published in ChEMBL document CHEMBL1126117, “Synthesis and chemical characterization of N-substituted phenoxazines directed toward reversing vinca alkaloid resistance in multidrug-resistant cancer cells” (J Med Chem, 1992).

How the values were obtained:
KB [1] = assay: Increase in the accumulation of vincristine in multi-drug resistant KB8-5 (HeLa variant) cell line in vitro.; format: functional, Homo sapiens; design: concentration or dose not given beside the values
Method in brief: (§1)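 Radiolabel accumulation. Cell monolayers (2×10^6 cells, attached overnight; KBChR-8-5 kept with 10 ng/mL colchicine) were washed and held 10 min in physiologic Tris buffer. They were then given serum-free RPMI-1640 in 25 mM Hepes, pH 7.4, with [3H]VCR (70.4 nM) or [3H]VLB (49.5 nM), ±modulator at 100 μM (<0.1% DMSO), for 2 h at room temperature. Cells were washed in ice-cold PBS, trypsinized and scintillation-counted, with cell number counted per dish. Percent control = uptake with/without modulator ×100. Mean of two experiments, each done in triplicate.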

GC3/Cl [2] = assay: Increase in the accumulation of vincristine in multi-drug resistant GC3/Cl (human adenocarcinoma) cell line in vitro.; format: functional
KB [3] = assay: Increase in the accumulation of vinblastine in multi-drug resistant KB8-5 (HeLa variant) cell line in vitro.; format: functional, Homo sapiens; design: concentration or dose not given beside the values; method in brief: as §1
KB [4] = assay: Percent control was evaluated by measuring the ability to increase the vinca alkaloid, vinblastine(VLB) in KB8-5 cell line.; format: functional, Homo sapiens; method in brief: as §1
KB [5] = assay: Percent control was evaluated by measuring the ability to increase the vinca alkaloid, vincristine(VCR) in KB8-5 cell line.; format: functional, Homo sapiens; method in brief: as §1
GC3/Cl [6] = assay: Increase in the accumulation of vinblastine in multi-drug resistant GC3/Cl (human adenocarcinoma) cell line in vitro.; format: functional; design: concentration or dose not given beside the values
KB [7] = assay: Concentration required to produce 10% reduction in clonogenic survival of KB8-5 cell line.; format: functional; settings: Homo sapiens
Method in brief: (§2)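 Clonogenic survival. KBChR-8-5 cells were plated in triplicate at 1000/well and GC3 cells at 3000/well. After 24 h the medium was replaced with fresh medium holding modulator at 1-100 μM (final 0.1% DMSO). Cells were kept 7 days at 37 °C, then stained with crystal violet and the colonies counted. The 50% and 10% colony-reduction concentrations were read from concentration-survival curves versus controls.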

GC3/Cl [8] = assay: Concentration required to produce 10% reduction in clonogenic survival of GC3/Cl cell line.; format: functional, cell-based; settings: Homo sapiens; method in brief: as §2
KB [9] = assay: Concentration required to produce 50% reduction in clonogenic survival of KB8-5 cell line.; format: functional, cell-based; settings: Homo sapiens; method in brief: as §2
KB [10] = assay: Inhibitory concentration was evaluated by measuring the potentiation of VLB cytotoxicity in KB8-5 cell line.; format: functional, cell-based; settings: Homo sapiens
Method in brief: (§3)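 Colony-formation assay. Cells were given graded VCR or VLB continuously for 7 days at 37 °C, with or without modulator at the concentration that alone reduced colony formation by 10%. Colonies were then stained with crystal violet and counted. Vinca IC50 values were derived with and without modulator, and the result was expressed as fold potentiation.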

KB [11] = assay: Inhibitory concentration was evaluated by measuring the potentiation of VCR cytotoxicity in KB8-5 cell line.; format: functional, cell-based; settings: Homo sapiens; method in brief: as §3
GC3/Cl [12] = assay: Concentration required to produce 50% reduction in clonogenic survival of GC3/Cl cell line.; format: functional, cell-based; settings: Homo sapiens; method in brief: as §2
GC3/Cl [13] = assay: Inhibitory concentration was evaluated by measuring the potentiation of VCR cytotoxicity in GC3/Cl cell line.; format: functional, cell-based; settings: Homo sapiens; method in brief: as §3
GC3/Cl [14] = assay: Inhibitory concentration was evaluated by measuring the potentiation of VLB cytotoxicity in GC3/Cl cell line.; format: functional, cell-based; settings: Homo sapiens; method in brief: as §3

Row | SMILES | Control (KB [1]) [%] | Control (GC3/Cl [2]) [%] | Control (KB [3]) [%] | Control (KB [4]) [%] | Control (KB [5]) [%] | Control (GC3/Cl [6]) [%] | IC10 (KB [7]) [µM] | IC10 (GC3/Cl [8]) [µM] | IC50 (KB [9]) [µM] | IC50 (KB [10]) [nM] | IC50 (KB [11]) [nM] | IC50 (GC3/Cl [12]) [µM] | IC50 (GC3/Cl [13]) [nM] | IC50 (GC3/Cl [14]) [nM]
1 | O=C(N1c2ccccc2Oc2ccccc21)C(F)(F)F | 415 | 230 | 827 | – | – | – | – | – | – | – | – | – | – | –
2 | CCN(CC)CC(=O)N1c2ccccc2Oc2ccccc21 | 184 | 160 | 953 | – | – | – | – | – | – | – | – | – | – | –
3 | O=C(CCl)N1c2ccccc2Oc2ccccc21 | – | – | – | 236 | 138 | – | – | – | – | – | – | – | – | –
4 | OCCN(CCO)CCCN1c2ccccc2Oc2ccccc21 | 473 | – | 1666 | – | – | 1070 | 25 | 25 | 38 | 2.7 | 5.9 | 37 | 4.8 | 2
5 | c1ccc2c(c1)Oc1ccccc1N2CCCN1CCCCC1 | 435 | – | 1227 | – | – | 633 | – | – | – | – | – | – | – | –
6 | c1ccc2c(c1)Oc1ccccc1N2CCCN1CCCC1 | 408 | 250 | 969 | – | – | 757 | – | – | – | – | – | – | – | –
7 | ClCCCCN1c2ccccc2Oc2ccccc21 | 398 | – | 792 | – | – | 361 | – | – | – | – | – | – | – | –
8 | c1ccc2c(c1)Oc1ccccc1N2CCCCN1CCOCC1 | 702 | – | 2684 | – | – | 1175 | 6 | 10 | 18 | 2 | 4.5 | 17 | 2.4 | 2
9 | CCN(CC)CCCN1c2ccccc2Oc2ccccc21 | 546 | – | 2123 | – | – | 1025 | – | – | 15 | – | – | 10 | – | –
10 | CCN(CC)CCCCN1c2ccccc2Oc2ccccc21 | 211 | – | 697 | – | – | 737 | – | – | – | – | – | – | – | –
11 | c1ccc2c(c1)Oc1ccccc1N2CCCN1CCOCC1 | 742 | – | 1717 | – | – | 960 | 25 | 25 | 73 | 1.6 | 1.9 | 40 | 2.1 | 2
12 | c1ccc2c(c1)Oc1ccccc1N2CCCCN1CCCC1 | 198 | – | 477 | – | – | 1315 | – | – | < 7 | – | – | 7 | – | –
13 | O=C(CN1CCN(CCO)CC1)N1c2ccccc2Oc2ccccc21 | 280 | – | 776 | – | – | – | – | – | – | – | – | – | – | –
14 | OCCN(CCO)CCCCN1c2ccccc2Oc2ccccc21 | 92 | – | 403 | – | – | 1165 | – | – | < 10 | – | – | 16 | – | –
15 | OCCN1CCN(CCCN2c3ccccc3Oc3ccccc32)CC1 | 343 | – | 824 | – | – | 879 | – | – | – | – | – | – | – | –
16 | ClCCCN1c2ccccc2Oc2ccccc21 | 454 | – | 342 | – | – | 570 | 20 | 50 | 57 | 5.3 | 11.8 | 83 | 2 | 1.7
17 | c1ccc2c(c1)Oc1ccccc1N2CCCCN1CCCCC1 | 196 | – | 1071 | – | – | 1121 | – | – | < 7 | – | – | 7 | – | –
18 | O=C(CN1CCCCC1)N1c2ccccc2Oc2ccccc21 | 326 | – | 2023 | – | – | – | 40 | 40 | 73 | 2.3 | 6 | 88 | 2.9 | 2.2
19 | O=C(CN1CCOCC1)N1c2ccccc2Oc2ccccc21 | 290 | – | 674 | – | – | – | – | – | – | – | – | – | – | –
20 | OCCN1CCN(CCCCN2c3ccccc3Oc3ccccc32)CC1 | 91 | – | 188 | – | – | 1340 | – | – | < 7 | – | – | 7 | – | –
21 | O=C(CN1CCCC1)N1c2ccccc2Oc2ccccc21 | 188 | – | 776 | – | – | – | – | – | – | – | – | – | – | –
22 | COc1ccc(CCN(C)CCCC(C#N)(c2ccc(OC)c(OC)c2)C(C)C)cc1OC (stereo not given) | – | – | 1124 | – | – | – | – | – | – | – | – | – | – | –
